Source: PubChem BioAssay (several laboratories)
HSP90 refold inh: inhibitors of HSP90 luciferase refolding in rabbit reticulocyte lysate; luciferase refolding luminescence, 3 h; inhibition, % at 5.6 µM; hit rate 0.91% among 290,000; AID 1789;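 active = inhibition above the screen-wide mean plus 3 SD, computed separately per campaign, cut at about 16% in these data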;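 note: inhibitors lower the luminescence because luciferase stays unfolded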
SENP7 block: SENP7 protease inhibition; Q9BQF6; AID 434973; recombinant SENP7, Z-RLRGG-aminoluciferin luminescence, 40 min; hit rate 1.5% among 330,000; inhibition, % at 5 µM;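 active = inhibition above about 50% at the single test dose, limit read from the data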
Target sequence (Q9BQF6 706-1050 limits assumed): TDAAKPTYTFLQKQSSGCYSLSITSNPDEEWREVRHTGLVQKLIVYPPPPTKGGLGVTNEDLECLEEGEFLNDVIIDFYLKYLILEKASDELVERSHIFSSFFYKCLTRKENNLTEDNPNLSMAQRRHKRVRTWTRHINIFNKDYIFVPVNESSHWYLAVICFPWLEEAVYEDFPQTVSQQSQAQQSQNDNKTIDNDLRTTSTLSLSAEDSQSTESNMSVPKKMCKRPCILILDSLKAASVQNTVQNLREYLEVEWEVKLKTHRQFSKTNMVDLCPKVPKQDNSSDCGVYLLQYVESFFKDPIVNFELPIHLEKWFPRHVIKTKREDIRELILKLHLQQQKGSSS
SENP8 block-1: blocks human SENP8 cleavage of Nedd8 substrate. hit rate 0.64% among 360,000. inhibition, % at 20 µM. recombinant SENP8, Nedd8 substrate fluorescence. Q96LD8. AID 602440; in the data active = inhibition mostly above about 40%, no sharp cut-off; inactive = mostly below about 27%
SENP1 FRET inh: inhibitors of human SENP1 SUMO protease catalytic domain | recombinant SENP1 catalytic domain, CyPet-SUMO1-YPet FRET cleavage | inhibition, % at 10 µM | hit rate 0.21% among 360,000;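 active = inhibition at least 30% at 10 µM, raw YFP signal under a set limit, fluorescence ratio 0.5 to 1.5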
Target sequence (Q9P0U3 419-644 limits assumed): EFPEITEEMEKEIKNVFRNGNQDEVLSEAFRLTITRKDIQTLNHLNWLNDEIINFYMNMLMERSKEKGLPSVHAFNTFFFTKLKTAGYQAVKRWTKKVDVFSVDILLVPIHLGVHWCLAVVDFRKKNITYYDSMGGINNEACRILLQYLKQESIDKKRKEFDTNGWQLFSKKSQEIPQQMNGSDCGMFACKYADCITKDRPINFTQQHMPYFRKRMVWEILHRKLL
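System: Recombinant human SENP1 catalytic domain, His6-tagged | Incubation: Enzyme reaction for 50 min at room temperature, dark | Medium: Tris pH 8 with BME, BSA, NP40 and catalase | Also added: 25 nM SUMO1 FRET substrate | Compound: 10 µM single point, 0.5% DMSO | Measured by: FRET fluorescence in CFP and YFP emission channels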
SENP8 block-2: inhibitors of human SENP8 protease; purified SENP8, Z-RLRGG-aminoluciferin cleavage, luminescence; inhibition, % at 10 µM; hit rate 1.2% among 330,000; AID 2540; in the data active = inhibition above about 50%
SENP6 block: inhibitors of human SENP6 protease. hit rate 1.8% among 330,000. AID 2599. inhibition, % at 10 µM. Recombinant SENP6 catalytic domain, aminoluciferin luminescence;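 active = inhibition above about 50% at the single tested dose, limit read from the data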
HSP90 inh confirm: HSP90 inhibition, confirmation assay; rabbit reticulocyte lysate, luciferase refolding luminescence, 3 h; shares compounds with HSP90 refold inh; hit rate 64% among 2,300; inhibition, % at 5.9 µM; in the data active = inhibition above about 18%
luciferase ctr: blocks native firefly luciferase in HSP90 counter-screen; shares compounds with HSP90 refold inh; purified native firefly luciferase, luminescence; inhibition, % at 5.9 µM; hit rate 48% among 2,300; AID 1847;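 active = inhibition above the mean inhibition of all tested sample wells plus 3 SD, cut at about 10% in these data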
Numbers stand for hits. Compounds with a hit are over-represented: about 2.9% of the library has one in this group of screens.

Results for Cc1cc(C)cc(Nc2ccc(C(=O)O)cc2N)c1 ?
HSP90 refold inh: 23; SENP7 block: inactive; SENP8 block-1: inactive; SENP1 FRET inh: inactive; SENP8 block-2: inactive; SENP6 block: inactive; HSP90 inh confirm: inactive; luciferase ctr: inactive

How did CCOC(=O)Nc1cc(C(=O)OCC)c(C)nc1C do in these assays?
HSP90 refold inh: 27; SENP7 block: inactive; SENP8 block-1: inactive; SENP1 FRET inh: inactive; SENP8 block-2: inactive; SENP6 block: inactive; HSP90 inh confirm: inactive; luciferase ctr: inactive

How did Cc1c(/C(O)=C2\C(=O)C(=O)N(CCN(C)C)C2c2cccs2)cnn1-c1ccccc1 (stereo not given) do in these assays?
HSP90 refold inh: 40; SENP7 block: inactive; SENP8 block-1: inactive; SENP1 FRET inh: inactive; SENP8 block-2: inactive; SENP6 block: inactive; HSP90 inh confirm: inactive; luciferase ctr: inactive

Results for C/C(=N\Nc1ccc(C(=O)O)cc1)c1ccc(S(=O)(=O)NCc2ccco2)cc1 ?
HSP90 refold inh: 48.1; SENP7 block: inactive; SENP8 block-1: inactive; SENP1 FRET inh: inactive; SENP8 block-2: inactive; SENP6 block: inactive; HSP90 inh confirm: 20.4; luciferase ctr: inactive

What do the screens show for `C#CCn1cc(/C=C2\NC(=O)NC2=O)c2ccccc21`?
HSP90 refold inh: 67; SENP7 block: inactive; SENP8 block-1: inactive; SENP1 FRET inh: inactive; SENP8 block-2: inactive; SENP6 block: inactive; HSP90 inh confirm: 53; luciferase ctr: inactive

What do the screens show for `Cc1cc(NC(=O)c2ccc([N+](=O)[O-])cc2)n(CCC#N)n1`?
HSP90 refold inh: inactive; SENP7 block: inactive; SENP8 block-1: inactive; SENP1 FRET inh: inactive; SENP8 block-2: inactive; SENP6 block: inactive

Results for N#Cc1cc[n+](CC(=O)c2ccc(NC(=O)c3ccccc3)cc2)cc1 ?
HSP90 refold inh: 21; SENP7 block: inactive; SENP8 block-1: inactive; SENP1 FRET inh: inactive; SENP8 block-2: inactive; SENP6 block: inactive; HSP90 inh confirm: inactive; luciferase ctr: inactive

Results for O=C(CSc1cccc[n+]1[O-])Nc1ccc(N2CCOCC2)cc1 ?
HSP90 refold inh: inactive; SENP7 block: inactive; SENP8 block-2: inactive; SENP6 block: inactive

How did Cc1c(C(=O)Nc2ccccc2)c2ccc(C(F)(F)F)cc2n1O do in these assays?
SENP7 block: inactive; SENP8 block-1: inactive; SENP1 FRET inh: inactive; SENP8 block-2: inactive; SENP6 block: inactive

Results for COc1cc2c(CCNC(C)=O)c[nH]c2cc1Cl ?
SENP7 block: inactive; SENP8 block-1: inactive; SENP1 FRET inh: inactive; SENP8 block-2: inactive; SENP6 block: inactive

How did CCOC(=O)c1cnc2c(-c3ccccc3)c(C)nn2c1N do in these assays?
HSP90 refold inh: inactive; SENP7 block: inactive; SENP8 block-1: inactive; SENP1 FRET inh: inactive; SENP8 block-2: inactive; SENP6 block: inactive

What do the screens show for `CC(=O)NNc1cc(N2CCOCC2)nc(N2CCOCC2)n1`?
HSP90 refold inh: inactive; SENP7 block: inactive; SENP8 block-1: inactive; SENP1 FRET inh: inactive; SENP8 block-2: inactive; SENP6 block: inactive

What do the screens show for `O=C1c2ccccc2NC(c2ccc3c(c2)OCCO3)N1c1ccc2c(c1)OCCO2` (stereo not given)?
HSP90 refold inh: 22; SENP7 block: inactive; SENP8 block-1: inactive; SENP1 FRET inh: inactive; SENP8 block-2: inactive; SENP6 block: inactive; HSP90 inh confirm: 17; luciferase ctr: inactive

How did O=S(=O)(c1ccccc1)n1ccc(-c2cnc(-c3ccccc3)s2)n1 do in these assays?
HSP90 refold inh: inactive; SENP7 block: inactive; SENP8 block-1: inactive; SENP1 FRET inh: inactive; SENP8 block-2: inactive; SENP6 block: inactive

How did Cc1c(CCC(=O)NCCC(=O)O)c(=O)oc2c(C)c3oc4c(c3cc12)CCCC4 do in these assays?
HSP90 refold inh: inactive; SENP7 block: inactive; SENP8 block-1: inactive; SENP1 FRET inh: inactive; SENP8 block-2: inactive; SENP6 block: inactive

What do the screens show for `COc1ccccc1NC(=O)CSc1nc2ccccc2cc1Cc1ccccc1`?
HSP90 refold inh: 31; SENP7 block: inactive; SENP8 block-1: inactive; SENP1 FRET inh: inactive; SENP8 block-2: inactive; SENP6 block: inactive; HSP90 inh confirm: 24; luciferase ctr: inactive

How did COc1ccc(CCN2CC(C(=O)NCCc3ccccn3)CCC2=O)cc1 (stereo not given) do in these assays?
HSP90 refold inh: inactive; SENP7 block: inactive; SENP8 block-1: inactive; SENP1 FRET inh: inactive; SENP8 block-2: inactive; SENP6 block: inactive

Results for CCOc1ccc(C(=O)Nc2ccc3[nH]ncc3c2)cc1 ?
HSP90 refold inh: 18; SENP7 block: inactive; SENP8 block-1: inactive; SENP1 FRET inh: inactive; SENP8 block-2: inactive; SENP6 block: inactive; HSP90 inh confirm: 40; luciferase ctr: 11

How did O=C(Cn1nnc(-c2cccs2)n1)NCc1ccccc1 do in these assays?
HSP90 refold inh: 56; SENP7 block: inactive; SENP8 block-1: inactive; SENP1 FRET inh: inactive; SENP8 block-2: inactive; SENP6 block: inactive; HSP90 inh confirm: inactive; luciferase ctr: inactive

Results for CC(=O)c1c(C)[nH]c(C(=O)COC(=O)CCCOc2ccccc2)c1C ?
HSP90 refold inh: inactive; SENP7 block: inactive; SENP8 block-1: inactive; SENP1 FRET inh: inactive; SENP8 block-2: inactive; SENP6 block: inactive

Results for N#C/C(=C\c1cccc(NC(=O)c2ccccc2Cl)c1)C(=O)NCCc1ccccc1 ?
HSP90 refold inh: inactive; SENP7 block: inactive; SENP8 block-1: inactive; SENP1 FRET inh: inactive; SENP8 block-2: inactive; SENP6 block: inactive

Results for COc1ccccc1-c1nc(-c2ccc(C)nc2OC)no1 ?
HSP90 refold inh: inactive; SENP7 block: inactive; SENP8 block-1: inactive; SENP1 FRET inh: inactive; SENP8 block-2: inactive; SENP6 block: inactive

How did CCN(CC)P(=O)(Nc1ccc([N+](=O)[O-])cc1)c1c(C)nn(CCC#N)c1NC(=O)c1ccc(Cl)cc1 (stereo not given) do in these assays?
HSP90 refold inh: 57; SENP7 block: inactive; SENP8 block-1: inactive; SENP1 FRET inh: inactive; SENP8 block-2: inactive; SENP6 block: inactive; HSP90 inh confirm: inactive; luciferase ctr: inactive

Results for COCCNC(=O)c1ccc(N2CC3CC(C2)c2cccc(=O)n2C3)c(NC(=O)c2ccc(C(C)(C)C)cc2)c1 (stereo not given) ?
SENP8 block-1: inactive; SENP1 FRET inh: inactive

What do the screens show for `C/C(=N\NC(=O)C(O)c1ccccc1)c1ccc(Cl)s1` (stereo not given)?
HSP90 refold inh: inactive; SENP7 block: inactive; SENP8 block-1: inactive; SENP1 FRET inh: inactive; SENP8 block-2: inactive; SENP6 block: inactive

What do the screens show for `Cc1cc(C(=O)CSc2ncccn2)c(C)n1Cc1ccco1`?
HSP90 refold inh: 17; SENP7 block: inactive; SENP8 block-1: inactive; SENP1 FRET inh: inactive; SENP8 block-2: inactive; SENP6 block: inactive; HSP90 inh confirm: 46; luciferase ctr: 37
